Measured values from ChEMBL document CHEMBL2046405, “BACE1 Inhibitor Peptides: Can an Infinitely Small k cat Value Turn the Substrate of an Enzyme into Its Inhibitor?” (ACS Med Chem Lett, 2012).
Calls of active or inactive are those of the source. The rule behind the calls is not given here. Where a SMILES comes first, the peptide text is derived from it. [ ]: non-standard residue; d: D form. The star is where a group is joined. Orotyl(5-F) = O=C(c1[nH]c(=O)[nH]c(=O)c1F)*; Dap = NC[C@H](N)C(=O)O

How the values were obtained:
[1] = target: T1, Beta-secretase 1 (Homo sapiens, UniProt P56817); assay: Inhibition of human recombinant BACE1 using 7-methoxycoumarin-4-yl)acetyl-Ser-Glu-Val-Asn-Leu*Asp-Ala- Glu-Phe-Arg-Lys(2,4-dinitrophenyl)-Arg-Arg-NH2 as substrate at 2 uM by FRET assay
T1 sequence (P56817 whole entry, the tested form may be a part): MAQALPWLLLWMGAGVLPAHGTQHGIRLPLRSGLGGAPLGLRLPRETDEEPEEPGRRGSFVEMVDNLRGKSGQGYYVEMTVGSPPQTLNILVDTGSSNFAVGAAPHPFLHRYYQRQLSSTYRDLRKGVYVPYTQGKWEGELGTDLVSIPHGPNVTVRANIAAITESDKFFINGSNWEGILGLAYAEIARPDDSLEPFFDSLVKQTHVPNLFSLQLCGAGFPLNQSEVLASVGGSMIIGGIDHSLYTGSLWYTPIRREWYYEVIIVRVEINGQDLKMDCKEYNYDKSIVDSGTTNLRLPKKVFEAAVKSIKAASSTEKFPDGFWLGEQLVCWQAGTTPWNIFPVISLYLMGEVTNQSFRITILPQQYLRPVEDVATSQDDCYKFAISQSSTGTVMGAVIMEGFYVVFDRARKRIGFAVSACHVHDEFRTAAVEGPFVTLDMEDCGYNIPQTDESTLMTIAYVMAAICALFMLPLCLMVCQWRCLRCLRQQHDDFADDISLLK
Summary of the method: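 Recombinant human BACE1 incubated with FRET substrate and 2.0 μM compound in incubation buffer for 1 h. The N-terminal substrate cleavage fragment was measured by RP-HPLC with fluorescence detection.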

[2] = target: T1, Beta-secretase 1; assay: Inhibition of human recombinant BACE1 using 7-methoxycoumarin-4-yl)acetyl-Ser-Glu-Val-Asn-Leu*Asp-Ala- Glu-Phe-Arg-Lys(2,4-dinitrophenyl)-Arg-Arg-NH2 as substrate by FRET assay
Summary of the method: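 Recombinant human BACE1 and FRET substrate incubated 1 h in incubation buffer with compound at 2.0 or 0.2 μM. The N-terminal cleavage fragment was analysed by reverse-phase HPLC with fluorescence detection.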

[3] = target: T1, Beta-secretase 1; assay: Activity of human recombinant BACE1 after 1 hr
Summary of the method: (§1)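 Peptides incubated with recombinant human BACE1 for 1 or 24 h in buffer, at the same BACE1 and peptide concentrations as the inhibition assay. The buffer was analysed by HPLC for the product of cleavage at the P1–P1′ amide bond.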

[4] = target: T1, Beta-secretase 1; assay: Activity of human recombinant BACE1 after 24 hrs; summary of the method: as §1
[5] = target: T1, Beta-secretase 1; assay: Inhibition of human recombinant BACE1 using 7-methoxycoumarin-4-yl)acetyl-Ser-Glu-Val-Asn-Leu*Asp-Ala- Glu-Phe-Arg-Lys(2,4-dinitrophenyl)-Arg-Arg-NH2 as substrate at 0.2 uM by FRET assay
Summary of the method: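 Recombinant human BACE1 incubated with FRET substrate and 0.2 μM compound in incubation buffer for 1 h. The N-terminal cleavage fragment of the substrate was quantified by RP-HPLC with fluorescence detection.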

Row | SMILES | inhibition [1] [%] | IC50 [2] [µM] | Activity [3] | Activity [4] | inhibition [5] [%]
1 | CC(C)[C@H](NC(=O)[C@@H](N)CCC(=O)O)C(=O)N[C@@H](CC(N)=O)C(=O)N[C@@H](Cc1ccccc1)C(=O)O (H-EVNF-OH) | < 5 |  |  |  | 
2 | CC(C)C[C@H](NC(=O)[C@@H](NC(=O)[C@@H](N)CNC(=O)c1[nH]c(=O)[nH]c(=O)c1F)C(C)C)C(=O)N[C@@H](Cc1ccccc1)C(=O)N[C@H](CC(N)=O)C(=O)O | 95 | 0.086 | inactive | inactive | 65
3 | CC(C)C[C@H](NC(=O)[C@@H](NC(=O)[C@@H](N)CCC(=O)O)C(C)C)C(=O)N[C@@H](Cc1ccccc1)C(=O)N[C@H](CO)C(=O)N[C@@H](C)C(=O)N[C@@H](CCC(=O)O)C(=O)N[C@@H](Cc1ccccc1)C(=O)O | 28 |  |  |  | 
4 | CC(C)[C@H](NC(=O)[C@@H](N)CNC(=O)c1[nH]c(=O)[nH]c(=O)c1F)C(=O)N[C@@H](CC1CCCCC1)C(=O)N[C@@H](Cc1ccccc1)C(=O)N[C@H](CO)C(=O)O | 92 | 0.163 |  |  | 54
5 | CC(C)C[C@H](NC(=O)[C@@H](NC(=O)[C@@H](N)CNC(=O)c1[nH]c(=O)[nH]c(=O)c1F)C(C)C)C(=O)N[C@@H](Cc1ccccc1)C(=O)N[C@@H](C(=O)O)C(C)C | 94 | 0.082 |  |  | 69
6 | CC(C)[C@H](NC(=O)[C@@H](N)CCC(=O)O)C(=O)N[C@@H](CCCCN)C(=O)N[C@@H](Cc1ccccc1)C(=O)O (H-EVKF-OH) | 10 |  |  |  | 
7 | CC(C)C[C@H](NC(=O)[C@@H](NC(=O)[C@@H](N)CCC(=O)O)C(C)C)C(=O)N[C@@H](Cc1ccccc1)C(=O)O (H-EVLF-OH) | 8 |  |  |  | 
8 | CC(C)C[C@H](NC(=O)[C@@H](NC(=O)[C@@H](N)CNC(=O)c1[nH]c(=O)[nH]c(=O)c1F)C(C)C)C(=O)N[C@@H](Cc1ccccc1)C(=O)N[C@@H](CO)C(=O)O | 85 | 0.263 | inactive | inactive | 48
9 | CC(C)C[C@H](NC(=O)[C@@H](NC(=O)[C@@H](N)CNC(=O)c1[nH]c(=O)[nH]c(=O)c1F)C(C)C)C(=O)N[C@@H](Cc1ccccc1)C(=O)N[C@H](CO)C(=O)O | 94 | 0.138 | inactive | inactive | 57
10 | CC(C)C[C@H](NC(=O)[C@@H](NC(=O)[C@@H](N)CCC(=O)O)C(C)C)C(=O)N[C@@H](Cc1ccccc1)C(=O)N[C@@H](CN)C(=O)N[C@@H](C)C(=O)N[C@@H](CCC(=O)O)C(=O)N[C@@H](Cc1ccccc1)C(=O)O | 7 |  |  |  | 
11 | CC(C)C[C@H](NC(=O)[C@@H](NC(=O)[C@@H](N)CNC(=O)c1[nH]c(=O)[nH]c(=O)c1F)C(C)C)C(=O)N[C@@H](Cc1ccccc1)C(=O)O (H-[Dap](Orotyl(5-F))VLF-OH) | 90 | 0.184 | Active | Active | 54
12 | CC(C)C[C@H](NC(=O)[C@@H](NC(=O)[C@@H](N)CNC(=O)c1[nH]c(=O)[nH]c(=O)c1F)C(C)C)C(=O)N[C@@H](Cc1ccccc1)C(=O)N[C@H](C)C(=O)O | 93 | 0.169 |  |  | 53
13 | CC(C)C[C@H](NC(=O)[C@@H](NC(=O)[C@@H](N)CNC(=O)c1[nH]c(=O)[nH]c(=O)c1F)C(C)C)C(=O)N[C@@H](Cc1ccccc1)[C@@H](O)C(=O)Nc1cccc(C(=O)O)c1 |  | 0.026 |  |  | 
14 | CC(C)[C@H](NC(=O)[C@@H](N)CNC(=O)c1[nH]c(=O)[nH]c(=O)c1F)C(=O)N[C@@H](CC(N)=O)C(=O)N[C@@H](Cc1ccccc1)C(=O)N[C@@H](CC(N)=O)C(=O)O (H-[Dap](Orotyl(5-F))VNFN-OH) | < 5 |  |  |  | 
15 | CC(C)[C@H](NC(=O)[C@@H](N)CNC(=O)c1[nH]c(=O)[nH]c(=O)c1F)C(=O)N[C@@H](CC1CCCCC1)C(=O)N[C@@H](Cc1ccccc1)C(=O)N[C@H](CC(N)=O)C(=O)O | 92 | 0.141 |  |  | 58
16 | CC(C)[C@H](NC(=O)[C@@H](N)CNC(=O)c1[nH]c(=O)[nH]c(=O)c1F)C(=O)N[C@@H](CC(N)=O)C(=O)N[C@@H](Cc1ccccc1)C(=O)O (H-[Dap](Orotyl(5-F))VNF-OH) | < 5 |  |  |  | 
17 | CC(C)C[C@H](NC(=O)[C@@H](NC(=O)[C@@H](N)CCC(=O)O)C(C)C)C(=O)N[C@@H](Cc1ccccc1)C(=O)N[C@H](CS)C(=O)N[C@@H](C)C(=O)N[C@@H](CCC(=O)O)C(=O)N[C@@H](Cc1ccccc1)C(=O)O | 28 |  |  |  | 
18 | CC(C)C[C@H](NC(=O)[C@@H](NC(=O)[C@@H](N)CNC(=O)c1[nH]c(=O)[nH]c(=O)c1F)C(C)C)C(=O)N[C@@H](Cc1ccccc1)C(=O)N[C@@H](CC(N)=O)C(=O)O | 89 | 0.173 | inactive | inactive | 56
19 | CC(C)C[C@H](NC(=O)[C@@H](NC(=O)[C@@H](N)CCC(=O)O)C(C)C)C(=O)N[C@@H](Cc1ccccc1)C(=O)N[C@H](CC(N)=O)C(=O)O | 29 |  |  |  | 
20 | CC(C)C[C@H](NC(=O)[C@@H](NC(=O)[C@@H](N)CCC(=O)O)C(C)C)C(=O)N[C@@H](Cc1ccccc1)C(=O)N[C@@H](CS)C(=O)N[C@@H](C)C(=O)N[C@@H](CCC(=O)O)C(=O)N[C@@H](Cc1ccccc1)C(=O)O | < 5 |  |  |  | 
21 | CC(C)C[C@H](NC(=O)[C@@H](NC(=O)[C@@H](N)CCC(=O)O)C(C)C)C(=O)N[C@@H](Cc1ccccc1)C(=O)N[C@@H](CO)C(=O)N[C@@H](C)C(=O)N[C@@H](CCC(=O)O)C(=O)N[C@@H](Cc1ccccc1)C(=O)O | 6 |  |  |  | 
22 | CC(C)C[C@H](NC(=O)[C@@H](NC(=O)[C@@H](N)CCC(=O)O)C(C)C)C(=O)N[C@@H](Cc1ccccc1)C(=O)N[C@H](CN)C(=O)N[C@@H](C)C(=O)N[C@@H](CCC(=O)O)C(=O)N[C@@H](Cc1ccccc1)C(=O)O | 15 |  |  |  | 
23 | CC(C)C[C@H](NC(=O)[C@@H](NC(=O)[C@@H](N)CCC(=O)O)C(C)C)C(=O)N[C@@H](Cc1ccccc1)C(=O)N[C@H](CO)C(=O)O | 23 |  |  |  | 
